# Data published in ChEMBL document CHEMBL4196056, “Zirconium catalyzed synthesis of 2-arylidene Indan-1,3-diones and evaluation of their inhibitory activity against NS2B-NS3 WNV protease” (Eur J Med Chem, 2018).
# Activity calls are given as the source filed them. No cut-off for these calls is given here.
# Legend:
# West Nile virus [1] = experiment: Inhibition of recombinant West Nile virus NS2B-NS3 protease at 16 umol/L using pERTKR-AMC as substrate preincubated for 30 mins followed by substrate addition by fluorescence assay
# How it was run: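 Single-point screen of purified, pre-activated recombinant WNV NS2B-NS3 at 1 ng µL-1 final, in 50 mmol L-1 Tris with 30% glycerol, pH 9.5, and 1% DMSO final. Enzyme and compound (16 µmol L-1 final) were held 30 min at 21-22 °C before pERTKR-AMC was added. Fluorescence (ex 360/em 460 nm) was read continuously, with buffer/DMSO as negative control. Triplicate wells in three independent experiments; one-way ANOVA.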
# [2] = (§1) Inhibition of recombinant West Nile virus NS2B-NS3 protease using pERTKR-AMC as substrate preincubated for 30 mins followed by substrate addition by fluorescence assay
# How it was run: (§2)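 Same protease format (1 ng µL-1 enzyme, Tris/30% glycerol pH 9.5, 30 min preincubation at 21-22 °C, pERTKR-AMC, ex 360/em 460 nm). Eight inhibitor concentrations spanning 66-0.5 µmol L-1 were tested, with reads every 30 s for 5 min. Triplicate wells in three independent experiments; IC50 from four-parameter nonlinear regression (Hill slope).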
# West Nile virus [3] = experiment: as §1; how it was run: as §2
# [4] = Non-competitive inhibition of recombinant West Nile virus NS2B-NS3 protease using pERTKR-AMC as substrate preincubated for 30 mins followed by substrate addition by Lineweaver-Burk plot analysis
# How it was run: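 Kinetic series with WNV protease at 37.04 nmol L-1 (1 ng µL-1), inhibitor at 2, 4 and 8 µmol L-1, and pERTKR-AMC at five levels ([…] as printed). Fluorescence was read every 30 s in triplicate wells, and velocities (RFU/min) were computed for each substrate/inhibitor pair. Ki came from nonlinear enzyme-kinetics regression.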
# [5] = Cytotoxicity against African green monkey Vero cells after 24 hrs by MTT assay; format: cell-based; conditions: chlorocebus sabaeus
# How it was run: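 Vero cells (5 x 10^4/well) were exposed for 24 h at 37 °C to eight concentrations (4-1000 µmol L-1) in MEM with 2% FBS and 1% DMSO. MTT was added for 4 h, formazan was dissolved in DMSO, and absorbance was read at 550 nm. CC50 was derived by curve fitting.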
# dengue virus type 1 = experiment: Antiviral activity against Dengue virus 1 infected in African green monkey Vero cells assessed as decrease in viral infection preincubated for 1 hr followed by cell addition and subsequent incubation for 1 hr and measured after 5 to 6 days by crystal violet staining-based assay; format: functional, organism-based
# How it was run: (§3)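 Virucidal plaque-reduction format. Virus suspension (50-100 PFU) was mixed 1:1 with compound at 3, 6, 12, 25, 50 or 100 µmol L-1 and held 1 h at 37 °C. The mixture went onto Vero monolayers (8 x 10^5 cells/well) for 1 h adsorption with shaking, then a 3% CMC overlay in 2x DMEM with 2% FBS for 5-6 days. Cells were formaldehyde-fixed and crystal violet-stained, plaques were counted, and EC50 came from nonlinear regression.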
# dengue virus type 2 = experiment: Antiviral activity against Dengue virus 2 infected in African green monkey Vero cells assessed as decrease in viral infection preincubated for 1 hr followed by cell addition and subsequent incubation for 1 hr and measured after 5 to 6 days by crystal violet staining-based assay; format: functional, organism-based; how it was run: as §3
# dengue virus type 3 = experiment: Antiviral activity against Dengue virus 3 infected in African green monkey Vero cells assessed as decrease in viral infection preincubated for 1 hr followed by cell addition and subsequent incubation for 1 hr and measured after 5 to 6 days by crystal violet staining-based assay; format: functional, organism-based; how it was run: as §3
# dengue virus type 4 = experiment: Antiviral activity against Dengue virus 4 infected in African green monkey Vero cells assessed as decrease in viral infection preincubated for 1 hr followed by cell addition and subsequent incubation for 1 hr and measured after 5 to 6 days by crystal violet staining-based assay; format: functional, organism-based; how it was run: as §3
# [6] = Selectivity index, ratio of CC50 for African green monkey Vero cells to EC50 for Dengue virus 1 infected in African green monkey Vero cells; format: toxicity; conditions: Vero cells infected with Dengue virus 1, read-out: Ratio CC50/EC50
# How it was run: (§4)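 Selectivity index calculated as CC50 from the 24 h Vero MTT assay divided by EC50 from the virucidal plaque-reduction assay for each DENV serotype.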
# [7] = Selectivity index, ratio of CC50 for African green monkey Vero cells to EC50 for Dengue virus 2 infected in African green monkey Vero cells; format: toxicity; conditions: Vero cells infected with Dengue virus 2, read-out: Ratio CC50/EC50; how it was run: as §4
# [8] = Selectivity index, ratio of CC50 for African green monkey Vero cells to EC50 for Dengue virus 3 infected in African green monkey Vero cells; format: toxicity; conditions: Vero cells infected with Dengue virus 3, read-out: Ratio CC50/EC50; how it was run: as §4
# [9] = Selectivity index, ratio of CC50 for African green monkey Vero cells to EC50 for Dengue virus 4 infected in African green monkey Vero cells; format: toxicity; conditions: Vero cells infected with Dengue virus 4, read-out: Ratio CC50/EC50; how it was run: as §4
structure (smiles),measurement,setting,value
COc1cc(C=C2C(=O)c3ccccc3C2=O)cc(OC)c1O,inhibition,West Nile virus [1],Active
O=C1C(=Cc2ccc(F)cc2)C(=O)c2ccccc21,inhibition,West Nile virus [1],inactive
O=C1C(=Cc2ccc3c(c2)OCO3)C(=O)c2ccccc21,inhibition,West Nile virus [1],inactive
O=C1C(=Cc2ccco2)C(=O)c2ccccc21,inhibition,West Nile virus [1],inactive
CN(C)c1ccc(C=C2C(=O)c3ccccc3C2=O)cc1,inhibition,West Nile virus [1],inactive
COc1cc(C=C2C(=O)c3ccccc3C2=O)ccc1O,inhibition,West Nile virus [1],Active
O=C1C(=Cc2ccccc2)C(=O)c2ccccc21,inhibition,West Nile virus [1],inactive
COc1ccc(C=C2C(=O)c3ccccc3C2=O)cc1OC,inhibition,West Nile virus [1],inactive
O=C1C(=Cc2ccc([N+](=O)[O-])cc2)C(=O)c2ccccc21,inhibition,West Nile virus [1],inactive
N#Cc1ccc(C=C2C(=O)c3ccccc3C2=O)cc1,inhibition,West Nile virus [1],inactive
COc1cc(C=C2C(=O)c3ccccc3C2=O)cc(OC)c1OC,inhibition,West Nile virus [1],inactive
O=C1C(=Cc2ccc(O)c(O)c2)C(=O)c2ccccc21,IC50,[2],3 µM
same,inhibition,West Nile virus [3],Dose-dependent effect
same,inhibition,West Nile virus [1],100%
same,Ki,[4],1.25 µM
same,CC50 at 24 h,[5],268 µM
same,EC50,dengue virus type 1,7.97 µM
same,EC50,dengue virus type 2,20.4 µM
same,EC50,dengue virus type 3,1.82 µM
same,EC50,dengue virus type 4,29.9 µM
same,selectivity ratio,[6],34
same,selectivity ratio,[7],13
same,selectivity ratio,[8],147
same,selectivity ratio,[9],9
O=C1C(=Cc2ccc(Br)cc2)C(=O)c2ccccc21,inhibition,West Nile virus [1],inactive
COc1ccc(C=C2C(=O)c3ccccc3C2=O)cc1O,inhibition,West Nile virus [1],Active
O=C1C(=Cc2ccc(O)cc2)C(=O)c2ccccc21,IC50,[2],11 µM
same,inhibition,West Nile virus [3],Dose-dependent effect
same,inhibition,West Nile virus [1],41%
same,Ki,[4],12.3 µM
same,CC50 at 24 h,[5],89.7 µM
same,EC50,dengue virus type 1,46.6 µM
same,EC50,dengue virus type 2,39.2 µM
same,EC50,dengue virus type 3,21 µM
same,EC50,dengue virus type 4,55.9 µM
same,selectivity ratio,[6],2
same,selectivity ratio,[7],2
same,selectivity ratio,[8],4
same,selectivity ratio,[9],2
COc1ccc(C=C2C(=O)c3ccccc3C2=O)cc1,inhibition,West Nile virus [1],inactive
